18 molecules from PubChem BioAssay can be followed below.

Values without a mark were called inactive. Results filed as inconclusive are left out. The source made the active and inactive calls.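 How the source made its calls, unless noted: active means RAM network inhibition above 8.4% in each of two replicates, 3 SD over the compound average; inconclusive means above 8.4% inhibition in only one replicate; inactive means 8.4% inhibition or less in each replicate.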

Assay [1] in a line: S. cerevisiae growth inhibition in permissive medium (OD615), pilot counter-assay for S. cerevisiae lifespan shortening project, permissive growth control (AID 705;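 active means growth inhibition above 25% in both replicates, a cutoff set 3 SD above the mean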). To be noted: OD615, 24 h, at 10 µM, stronger effect = higher value. In short, it runs like this:
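Timing: 24 h exposure, 30 °C / Material: Saccharomyces cerevisiae strain carrying genetically modified DeaD replicative-lifespan system / Signal: OD at 615 nm / Compound: 10 µM single dose, 0.25% DMSO / Medium: SC raffinose/galactose permissive medium / Evaluation: reduction in yeast growth (OD615)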

The nature of assay [2]: S. cerevisiae growth inhibition in restrictive medium, OD615, pilot screen, restrictive growth control, yeast lifespan reduction project (AID 706;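 active means growth inhibition above a set limit, 3 SD over mean compound inhibition, in both replicates, cut at about 43% in these data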;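 further: modified DeaD lifespan yeast strain shifted to restrictive glucose medium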). To be noted: OD615, 48 h, at 10 µM, stronger effect = higher value. In short, it runs like this:
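System: Engineered S. cerevisiae DeaD strain | Detection: OD615 | Buffer or medium: CSMM-D glucose medium | Doses: 10 µM compound, 0.25% DMSO | Timing: 4 h pre-growth plus 48 h compound exposure, 30 °C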

Assay [3] in a line: doxorubicin toxicity protection in MRP-1 cells – H69AR cells, CellTiter-Glo, duplicate, MRP-1 activator project, pilot screen (AID 807;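 active means viability increase at or above a cutoff of the median across tested compounds plus 3 SD, cut at about 8.5% in these data, passing the limit was not always enough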;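 further: compound pretreatment 18-22 h then 72 h combined with doxorubicin; 0% = doxorubicin alone and 100% = vehicle without doxorubicin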). Particulars: H69AR viability with doxorubicin, CellTiter-Glo luminescence; at 10 µM; stronger effect = higher value. (In general: ATP-based viability assays read luminescence as a measure of living cells.)
Assay [4] is described as follows: viability of HCT116 without oncogenic beta-catenin – human colon tumor cells, pilot screen (AID 823;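 active means cell viability at or below a set limit in both duplicate runs, the limit being the all-compound median minus 4 SD, cut at about 23% in these data, passing the limit was not always enough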;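 further: 0% = wells killed by 20 µM Hyamine and 100% = untreated DMSO cell wells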). To be noted: HCT116 beta-catenin knockout viability, CellTiter-Glo, 60 h; at 10 µM; stronger effect = lower value.
The nature of assay [5]: viability of PTEN-null HCT116 cells – cell-based, HCT116 clonal line, CellTiter-Glo, pilot screen (AID 824;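 active means viability at or below 27.92% in each of two runs, the all-compound median minus 4 SD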;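 further: 0% = 20 µM Hyamine control and 100% = vehicle cell control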). To be noted: HCT116 PTEN-deleted viability, 60 h, at 10 µM, stronger effect = lower value.
Assay [6] can be described thus: RAM pathway blockade in budding yeast – dse1pr::URA3 reporter, 5-FOA selection, pilot screen (AID 869;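 active means inhibition over a set limit, the all-compound mean plus 3 SD, in both replicate runs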;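 further: 0% = DMSO wells with no growth and 100% = 10 µM 1-NA-PP1 with full growth; RAM network block rescues cells from 5-FOA so hits raise OD615 growth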). To be noted: S. cerevisiae dse1pr::URA3 5-FOA growth, OD615, 2 d; at 10 µM; stronger effect = higher value; strain carries analog-sensitive mutant Cbk1 kinase.
Assay [7] is described as follows: RAM signaling pathway blockade in yeast – S. cerevisiae, Pdr1DBD-CYC8 efflux-inhibited sensitized strain, primary screen (AID 1298).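 Further: 0% = DMSO untreated cells without growth and 100% = 10 µM 1-NA-PP1 full growth; higher means more yeast growth rescued from 5-FOA killing.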 Particulars: S. cerevisiae cbk1-as DSE1-URA3 strain, 5-FOA growth OD615, 2 d; at 50 µM; stronger effect = higher value.

Broadly, the viability is a read-out of living cells in per cent, often relative to untreated cells. For orientation: inhibition means the drop in the measured response relative to a control, in per cent.

As to `O=C(COC(=O)C1CCCO1)Nc1cccc(C(F)(F)F)c1` (stereo unspecified), the growth inhibition in assay [1] is -22.8%; in assay [2], -15.9%. For the same molecule, the viability increase in assay [3] is 0%. Further, the viability in assay [4] was 91.8%; in assay [5], 94.5%. Moreover, in assay [6], the inhibition is 1.63%. Moreover, the RAM network inhibition in assay [7] was 2.45%.
`COC(=O)c1ccccc1NC(=O)Nc1nnc(N2CCCCC2C)s1` (stereo unspecified): the growth inhibition in assay [1] was -8.82%; in assay [2], 5.2%. Also, the viability increase in assay [3] was -0.77%. The values for the viability in assay [4] and in assay [5] were 64.3% and 49.8%, respectively. Further, the inhibition in assay [6] is 0.815%. The RAM network inhibition in assay [7] is 1.05%.
Turning to `Cc1cccc(N(C)S(=O)(=O)c2cccc3nsnc23)c1`, the figures for the growth inhibition in assay [1] and in assay [2] were -12% and -17.9%, respectively. The viability increase in assay [3] is -4.32%. In addition, the results for the viability in assay [4] and in assay [5] were 92.5% and 89%, respectively. In addition, in assay [6], the inhibition is 0.325%. Moreover, the RAM network inhibition in assay [7] is 4.78%.
With `O=C(c1cnn2ccccc12)N1CCc2ccccc21`, the growth inhibition is 0.67% in assay [1] and -5.48% in assay [2]. Besides, the viability increase in assay [3] was -2.13%. For the same molecule, the viability in assay [4] is 97.9%; in assay [5], 91.9%. Moreover, in assay [6], the inhibition was 1.33%. The RAM network inhibition in assay [7] was 1.54%.
Regarding `CCOc1ccc(-c2noc(CCC(=O)O)n2)cc1`, the growth inhibition is 6.08% in assay [1] and -3.1% in assay [2]. In addition, the viability increase in assay [3] is 0.28%. For the same molecule, the values for the viability in assay [4] and in assay [5] were 102% and 95.1%, respectively. The inhibition in assay [6] is 1.56%. For the same molecule, the RAM network inhibition in assay [7] was 0.42%.
Consider `Cc1cc(C)nc(SCSc2nc(C)cc(C)n2)n1`, for which the growth inhibition in assay [1] is 0.095%; in assay [2] it was 5.64%. For the same molecule, in assay [3], the viability increase was -2.17%. Further, the viability in assay [4] was 104%; in assay [5], 103%. In addition, the inhibition in assay [6] is 1.23%. In addition, the RAM network inhibition in assay [7] is 5.29%.
As for `Cc1ccnc(N2C(=O)c3ccccc3C2Nc2cccc(C)c2C)c1` (stereo unspecified), the growth inhibition in assay [1] is -14%; in assay [2] it was -0.8%. Besides, the viability increase in assay [3] was 0.92%. Further, the figures for the viability in assay [4] and in assay [5] were 92% and 87.1%, respectively. Moreover, the inhibition in assay [6] is 1.32%. In addition, the RAM network inhibition in assay [7] was 6.56%.
With `CSc1nc2c(c(=O)n1-c1ccc(F)cc1)SCC2`, the growth inhibition in assay [1] was -9.67%; in assay [2], -24.3%. Besides, in assay [3], the viability increase is -1.07%. The viability is 102% in assay [4] and 93.7% in assay [5]. In assay [6], the inhibition is 2.19%. Also, in assay [7], the RAM network inhibition was 4.08%.
As for `O=C(c1c(Cl)nc2sccn12)N1CCN(c2cccc(Cl)c2)CC1`, the growth inhibition was 0.85% in assay [1] and 18.6% in assay [2]. The viability increase in assay [3] is -4.96%. The figures for the viability in assay [4] and in assay [5] were 13.8% (active) and 17.8% (active), respectively. The inhibition in assay [6] is 0.91%. The RAM network inhibition in assay [7] was 5.21%.
For the molecule `CC(=O)C(C)Oc1ccc2c3c(c(=O)oc2c1)CCCC3` (stereo unspecified), the growth inhibition in assay [1] is -6.26%; in assay [2] it was 9.38%. The viability increase in assay [3] is 0.37%. The viability is 93% in assay [4] and 91.1% in assay [5]. Moreover, the inhibition in assay [6] was 2.3%. In addition, in assay [7], the RAM network inhibition is 0.72%.
In the case of `Cc1nnc(SCC(=O)N2CCOCC2)n1C`, the growth inhibition is -6.97% in assay [1] and -18% in assay [2]. Moreover, the viability increase in assay [3] is -0.95%. For the same molecule, the viability in assay [4] is 106%; in assay [5], 101%. In assay [6], the inhibition is 2.25%. Further, the RAM network inhibition in assay [7] was 2.02%.
On to `COC(=O)CSc1ccc2nnc(-c3ccc(OC)c(OC)c3)n2n1`, for which the growth inhibition in assay [1] was -10.3%; in assay [2], -18.4%. The viability increase in assay [3] was -0.56%. Besides, the viability is 106% in assay [4] and 107% in assay [5]. For the same molecule, in assay [6], the inhibition is -0.01%. The RAM network inhibition in assay [7] is 3.82%.
Turning to `O=C1CCCc2c1[nH]c1c(Br)cccc21`, the growth inhibition in assay [1] is 5.96%; in assay [2], -1.3%. The viability increase in assay [3] was 0.96%. Also, the viability in assay [4] was 108%; in assay [5] it was 105%. The inhibition in assay [6] was 0.425%. Further, in assay [7], the RAM network inhibition is 3.4%.
`CCC(C(=O)N1CC2(C)CC1CC(C)(C)C2)N1C(=O)c2ccccc2C1=O` (stereo unspecified): the figures for the growth inhibition in assay [1] and in assay [2] were -2.71% and -3.99%, respectively. Besides, in assay [3], the viability increase is -3.05%. The results for the viability in assay [4] and in assay [5] were 91.5% and 96.8%, respectively. In assay [6], the inhibition was 1.57%. In addition, the RAM network inhibition in assay [7] is 6%.
Take `Cn1c(=O)oc2cc(S(=O)(=O)N3CCC(C(=O)N4CC=C(c5ccccc5)CC4)CC3)ccc21`: the growth inhibition in assay [1] was -0.22%; in assay [2] it was 4.63%. Besides, the viability increase in assay [3] was 0.15%. Besides, the viability in assay [4] was 98.9%; in assay [5], 94.8%. Moreover, the inhibition in assay [6] is 0.01%. In assay [7], the RAM network inhibition was 6.76%.
With `CC12CCC(C(=O)Nc3ccccc3N3CCOCC3)(CC1=O)C2(C)C` (stereo unspecified), the values for the growth inhibition in assay [1] and in assay [2] were -9.71% and -14.9%, respectively. Moreover, in assay [3], the viability increase is -2.5%. Also, the viability in assay [4] is 90.3%; in assay [5], 94.8%. In assay [6], the inhibition was 0.715%. Besides, in assay [7], the RAM network inhibition is 6.03%.
Turning to `Cc1ccc(-c2nn(C)c(=O)c3ccccc23)cc1CNC(=O)c1ccco1`, the growth inhibition in assay [1] was -19.5%; in assay [2], -16.5%. Also, in assay [3], the viability increase was -6.36%. For the same molecule, the viability in assay [4] is 78.3%; in assay [5] it was 72.9%. Also, in assay [6], the inhibition is 1.3%. In assay [7], the RAM network inhibition is 6.65%.
On to `O=C(NCc1cccs1)c1cnc2sccn2c1=O`, for which the growth inhibition in assay [1] is -9.93%; in assay [2] it was 18%. The viability increase in assay [3] is 0.04%. Also, the viability is 99.3% in assay [4] and 89.9% in assay [5]. In assay [6], the inhibition is 1.6%. Moreover, in assay [7], the RAM network inhibition is 0.36%.
